Activity calls are given as the source filed them. The rule behind the calls is not given here.

The source of these data is ChEMBL document CHEMBL5500387, “Design, synthesis of combretastatin A-4 piperazine derivatives as potential antitumor agents by inhibiting tubulin polymerization and inducing autophagy in HCT116 cells” (Eur J Med Chem, 2024).

Series [1] deals with HCT-116. Nature of the series: Induction of autophagy in human HCT-116 cells assessed as increase in LC3-II protein expression measured after 24 hrs by Western blot analysis. Type of series: functional, cell-based. The settings on record: dose 0.1-0.3 µM. In outline: (§1)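 HCT116 cells exposed for 24 h to 0.1, 0.2 or 0.3 μM. Lysed on ice and protein measured by BCA. […] Milk-blocked, probed with anti-LC3A/B or anti-phospho-SQSTM1/p62 (1:1000) plus β-actin, then HRP anti-rabbit and chemiluminescence. Bands normalised to control set to 1. Three independent experiments.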

Series [2] relates to HCT-116. The series is described as follows: Induction of cell cycle arrest in human HCT-116 cells assessed as accumulation of cells at G2/M phase at 0.3 uM measured after 24 hrs by PI/RNase staining based flow cytometry analysis (reference value: 28.83%). The format is functional.
The subject of series [3] is A549. The series is described as follows: Induction of cell cycle arrest in human A549 cells assessed as accumulation of cells at S phase at 0.1 uM measured after 24 hrs by PI/RNase staining based analysis (reference value: 24.95%). The format is functional.
The test system of series [4] is A549. The series is described as follows: Induction of apoptosis in human A549 cells assessed as early apoptotic cells at 0.2 uM measured after 24 hrs by Annexin V-APC/PI staining based flow cytometry analysis (reference value: 1.73%). Type of series: functional.
In series [5] the test system is HCT-116. The series is described as follows: Inhibition of cell invasion in human HCT-116 cells measured after 48 hrs by crystal violet staining based fluorescent inverted microscopic analysis. Particulars: dose 0.1-0.3 µM. Type of series: functional. In outline:
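Transwell inserts were coated with Matrigel (1:3 in serum-free medium). HCT116 cells (1×10^4) in serum-free medium went in the upper chamber, with complete medium as stimulus. Treated with 0.1, 0.2 or 0.3 μM or 0.1% DMSO for 48 h at 37 °C. Fixed in 4% paraformaldehyde, stained with 0.1% crystal violet, and imaged. Counts analysed by ImageJ. At least three replicates.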

Series [6] relates to HCT-116. The series is described as follows: Cytotoxicity against human HCT-116 cells assessed as inhibition of cell proliferation measured after 72 hrs by CCK-8 assay. The format is functional, cell-based. The settings on record: HCT-116, 72 h. In outline:
(§2)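 Cells seeded at 2×10^3 per well and grown overnight in 10% FBS medium: HCT116 in McCoy's 5A, A549 and AGS in F-12K, SK-MES-1 in DMEM. Compounds added at varied concentrations with 0.1% DMSO control, 72 h at 37 °C. 10% CCK-8 for 2 h, then A450 read. Survival = (As−Ab)/(Ac−Ab)×100%. IC50 from curve fitting.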

Series [7] deals with A549. The series is described as follows: Induction of apoptosis in human A549 cells assessed as late apoptotic cells at 0.3 uM measured after 24 hrs by Annexin V-APC/PI staining based flow cytometry analysis (reference value: 0.86%). The format is functional.
Series [8] deals with Tubulin (Homo sapiens) (UniProt P68371+Q9H4B7+P0DPH7+P68366+Q13509+Q71U36+P04350+Q3ZCM7+P07437+P68363+Q9BQE3+Q6PEY2+Q13885+Q9BVA1+Q9BUF5). The series is described as follows: Disruption of microtubule network in human HCT-116 cells at 0.1 to 0.3 uM measured after 48 hrs by immunofluorescent staining based analysis. Type of series: cell-based. Particulars: dose 0.1-0.3 µM. In outline:
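HCT116 cells (1×10^5/well suspension) settled on glass slides overnight at 37 °C, 5% CO2. Treated 48 h with 0.1, 0.2 or 0.3 μM, or 0.1% DMSO. Fixed in 4% paraformaldehyde, permeabilised with 0.5% Triton X-100, blocked. Anti-α-tubulin (1:4000) at 4 °C overnight, then Alexa488 anti-mouse IgG 1 h. DAPI mount, confocal imaging.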

Series [9] deals with HCT-116. The series is described as follows: Induction of cell cycle arrest in human HCT-116 cells assessed as accumulation of cells at G0/G1 phase at 0.3 uM measured after 24 hrs by PI/RNase staining based flow cytometry analysis (reference value: 32.88%). Type of series: functional.
The subject of series [10] is A549. The series is described as follows: Induction of apoptosis in human A549 cells assessed as dead cells at 0.1 uM measured after 24 hrs by Annexin V-APC/PI staining based flow cytometry analysis (reference value: 0.50%). The format is functional.
The test system of series [11] is HCT-116. The series is described as follows: Induction of autophagy in human HCT-116 cells assessed as downregulation of p62 protein level measured after 24 hrs by Western blot analysis. The settings on record: dose 0.1-0.3 µM. The format is functional, cell-based. In outline:
as §1

For series [12], the system named is AGS. Nature of the series: Cytotoxicity against human AGS cells assessed as inhibition of cell proliferation measured after 72 hrs by CCK-8 assay. Type of series: functional, cell-based. In outline: as §2
In series [13] the test system is HCT-116. The series is described as follows: Induction of cell cycle arrest in human HCT-116 cells assessed as accumulation of cells at S phase at 0.2 uM measured after 24 hrs by PI/RNase staining based flow cytometry analysis (reference value: 38.29%). Type of series: functional.
Series [14] has as its system A549. The series is described as follows: Induction of cell cycle arrest in human A549 cells assessed as accumulation of cells at G2/M phase at 0.1 uM measured after 24 hrs by PI/RNase staining based analysis (reference value: 10.22%). Type of series: functional.
Series [15] has as its system A549. The series is described as follows: Induction of cell cycle arrest in human A549 cells assessed as accumulation of cells at S phase at 0.2 uM measured after 24 hrs by PI/RNase staining based analysis (reference value: 24.95%). The format is functional.
In series [16] the test system is A549. The series is described as follows: Induction of cell cycle arrest in human A549 cells assessed as accumulation of cells at G0/G1 phase at 0.3 uM measured after 24 hrs by PI/RNase staining based analysis (reference value: 41.91%). The format is functional.
For series [17], the system named is A549. Nature of the series: Induction of apoptosis in human A549 cells assessed as late apoptotic cells at 0.2 uM measured after 24 hrs by Annexin V-APC/PI staining based flow cytometry analysis (reference value: 0.86%). The format is functional.
Series [18] relates to A549. Nature of the series: Induction of apoptosis in human A549 cells assessed as early apoptotic cells at 0.1 uM measured after 24 hrs by Annexin V-APC/PI staining based flow cytometry analysis (reference value: 1.73%). Type of series: functional.
Series [19] is described as follows: Selectivity index, ratio of IC50 for human NCM460 cells to IC50 for human HCT-116 cells. The settings on record: NCM460 cells and HCT-116 cells, read-out: Ratio IC50. Type of series: toxicity. In a few lines: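 The selectivity index is IC50 in NCM460 normal colonic epithelial cells (RPMI-1640, 10% FBS) divided by IC50 in HCT116. Both were measured by 72 h CCK-8 viability at 2×10^3 cells/well with A450 read-out.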

In series [20] the test system is HCT-116. The series is described as follows: Induction of autophagy in human HCT-116 cells transfected with mRFP-GFP-LC3 adenovirus assessed as increase in LC3 labeling by measuring increase in number of yellow dots measured after 24 hrs by immunofluorescence staining based confocal microscopic analysis. Type of series: functional, cell-based. The settings on record: dose 0.1-0.3 µM. In a few lines: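 HCT116 cells on glass slides were infected with mRFP-GFP-LC3 adenovirus at 50% confluence and incubated 24 h. They were then treated 24 h with 0.1–0.3 μM or 0.1% DMSO. Fixed in 4% paraformaldehyde, mounted with DAPI, and yellow LC3 puncta imaged by confocal microscopy.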

Series [21] can be described thus: Octanol-water partition coefficient, log P of the compound at pH 7.4 at 4 mg measured after 24 hrs by liquid chromatography. Type of series: physicochemical. In outline:
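4 mg of compound was dissolved in 1 mL water-saturated n-octanol and held 24 h at room temperature, then centrifuged. The supernatant was mixed with an equal volume of octanol-saturated water, stood 24 h, centrifuged and the phases separated. Phase concentrations were measured by LC standard curves. log P = log(C_octanol/C_water). At least three independent runs.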

Series [22] deals with A549. The series is described as follows: Induction of cell cycle arrest in human A549 cells assessed as accumulation of cells at S phase at 0.3 uM measured after 24 hrs by PI/RNase staining based analysis (reference value: 24.95%). The format is functional.

Regarding `COc1ccc(/C=C(/C(=O)N2CCN(c3ccc(C)cc3)CC2)c2cc(OC)c(OC)c(OC)c2)cc1O`, the Activity result in [1] was “Dose-Dependent Effect”; in series [2], 88.26%; in series [3] it was 24.95%; in [4], 17.43%; in series [7], 8.87%; in [9], 5.43%. Besides, the Activity in [10] is 0.83%; in series [11] it was “Dose-Dependent Effect”; in series [13], 21.17%; in series [14] it was 5.75%; in series [15], 13.76%; in [16] it was 87.18%. The Activity in series [17] was 4.72%; in [18], 10.34%; in [20], “Dose-Dependent Effect”; in series [22] it was 7.17%. In addition, the inhibition result in series [5] was “Dose-Dependent Effect”. The values for the IC50 in series [6] and in series [12] were 227 nM and 574 nM, respectively. The result in series [8] was Active. Also, the selectivity ratio in series [19] was 4.8. Also, the logD at 24 h in [21] was -0.013.
